The values below come from ChEMBL document CHEMBL1144540, “Analgesic agents without gastric damage: design and synthesis of structurally simple benzenesulfonanilide-type cyclooxygenase-1-selective inhibitors” (Bioorg Med Chem, 2007).

Active and inactive are the calls of the source. No cut-off for these calls is given here.

The first test addresses T1, Prostaglandin G/H synthase 1 (Ovis aries, UniProt P05979).
T1 sequence (P05979 whole entry): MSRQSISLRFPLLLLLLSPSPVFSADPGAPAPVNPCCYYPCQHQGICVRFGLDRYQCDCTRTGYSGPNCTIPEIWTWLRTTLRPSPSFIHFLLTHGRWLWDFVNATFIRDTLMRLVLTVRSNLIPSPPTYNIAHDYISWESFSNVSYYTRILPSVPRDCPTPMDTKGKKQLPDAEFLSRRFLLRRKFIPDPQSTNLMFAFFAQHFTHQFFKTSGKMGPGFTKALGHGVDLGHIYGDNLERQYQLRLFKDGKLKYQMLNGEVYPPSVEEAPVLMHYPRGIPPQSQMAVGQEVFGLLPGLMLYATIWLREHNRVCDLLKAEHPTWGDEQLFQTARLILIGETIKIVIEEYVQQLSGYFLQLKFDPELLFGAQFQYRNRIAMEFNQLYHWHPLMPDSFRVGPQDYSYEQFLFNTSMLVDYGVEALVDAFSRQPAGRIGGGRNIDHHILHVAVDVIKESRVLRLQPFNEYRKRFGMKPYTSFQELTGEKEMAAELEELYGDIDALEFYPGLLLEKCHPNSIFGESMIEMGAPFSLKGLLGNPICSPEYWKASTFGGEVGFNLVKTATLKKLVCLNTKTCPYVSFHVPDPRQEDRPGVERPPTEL
The test can be described thus: Inhibition of ovine COX1.
Conditions: not given
In a few lines:
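Colorimetric ovine COX inhibitor screening kit, run per the supplier's protocol. Each experiment was run at least twice and the mean was reported.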
For orientation: IC50 means the concentration that inhibits the measured activity by half. With `Nc1ccc(S(=O)(=O)Nc2ccc(Cl)cc2)cc1`, half-maximal inhibition (IC50) was put at 12 µM.
`COc1cc(N)ccc1N(C)S(=O)(=O)c1ccc(Cl)cc1` displayed an IC50 of 20 µM.
Regarding `CN(c1ccc(Cl)cc1)S(=O)(=O)c1ccc(N)cc1`, half-maximal inhibition (IC50) required 3.2 µM.
Same read-out and setting: for `CN(c1ccc(N)cc1)S(=O)(=O)c1ccc(Cl)cc1` the value was 9.2 µM.
On the same count and under the same terms, the figure for `Cc1cc(N)ccc1N(C)S(=O)(=O)c1ccc(Cl)cc1` is 26 µM.

For a further test, the system named is Rattus norvegicus. Kind of test: Effect on gastric damage in rat assessed as induction of gastric ulcer at 30 mg/kg, po after 5 hrs. It counts as functional, organism-based. Further details: dose 30 mg/kg. To be noted: Stomach. In a few lines: (§1)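 Male rats, 170–200 g, given a single oral dose in 0.5% CMC vehicle (n = 3–5 per group). Ulcer lengths were measured in millimetres and summed to give an overall gastric damage score per rat. Data are means with SEM.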
As to `CC(=O)Oc1ccccc1C(=O)O`, the outcome was Active.

A further test deals with Rattus norvegicus. The test can be described thus: Effect on gastric damage in rat assessed as induction of gastric ulcer at 10 mg/kg, po after 5 hrs. Further details: dose 10 mg/kg. Conditions: Stomach. It counts as functional, organism-based. In a few lines:
as §1
Take `COc1ccc2c(c1)c(CC(=O)O)c(C)n2C(=O)c1ccc(Cl)cc1`: the outcome was Active.

The target in the next test is T2, Prostaglandin G/H synthase 1 (Ovis aries) (UniProt P05979).
T2 sequence (whole entry): T1 sequence (P05979 whole entry)
The test can be described thus: Inhibition of ovine COX1 at 100 uM.
Conditions: not given
The method in brief: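 Colorimetric ovine COX inhibitor screening kit, run per the supplier's protocol. […] Each experiment was run at least twice and the mean was reported.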
For orientation: inhibition means the share of the control response that was lost under treatment. A lower inhibition goes with little suppression. In turn, `Cc1cc(C)cc(NS(=O)(=O)c2ccc(NS(C)(=O)=O)cc2)c1` came in with an inhibition of 0%.
On the same count and under the same terms, for `O=C(O)c1ccc(S(=O)(=O)Nc2ccc(C(F)(F)F)cc2)cc1` the value was 0%; for `Cc1ccc(NS(=O)(=O)c2ccc([N+](=O)[O-])cc2)cc1`, 44%.
Same read-out and setting: for `Cc1ccc(N(C)S(=O)(=O)c2ccc(N)cc2)cc1` the value was 21%.
On to `CCN(c1ccc(Cl)cc1)S(=O)(=O)c1ccc(N)cc1`, for which the inhibition came out at 10%.
Same read-out and setting: the figure for `CCCN(c1ccc(Cl)cc1)S(=O)(=O)c1ccc(N)cc1` is 0%.
Same read-out and setting: for `Cc1cccc(NS(=O)(=O)c2ccc(C(=O)O)cc2)c1` the value was 0%; for `CN(c1ccc(Br)cc1)S(=O)(=O)c1ccc(N)cc1`, 21%.
On the same count and under the same terms, for `Cc1ccc(NS(=O)(=O)c2ccc(NS(C)(=O)=O)cc2)cc1` the value was 12%.
In turn, `CN(c1ccc(I)cc1)S(=O)(=O)c1ccc(N)cc1` registered an inhibition of 18%.
Compound `O=[N+]([O-])c1ccc(S(=O)(=O)Nc2ccc(C(F)(F)F)cc2)cc1` displayed an inhibition of 1%.
The same measure, in the same setting: for `Nc1ccc(S(=O)(=O)Nc2ccc(Br)cc2)cc1` the value was 23%; for `COc1ccc(NS(=O)(=O)c2ccc(NS(C)(=O)=O)cc2)cc1`, 8%.
Same read-out and setting: for `O=[N+]([O-])c1ccc(S(=O)(=O)Nc2cc(C(F)(F)F)cc(C(F)(F)F)c2)cc1` the value was 19%.
Still for that read-out and setting: for `O=[N+]([O-])c1ccc(S(=O)(=O)Nc2ccc(Cl)cc2)cc1` the value was 6%; for `CS(=O)(=O)Nc1ccc(S(=O)(=O)Nc2ccc(Cl)cc2)cc1`, 11%.
Take `COc1ccc(NS(=O)(=O)c2ccc([N+](=O)[O-])cc2)cc1`: the inhibition stood at 0%.
`Nc1ccc(S(=O)(=O)Nc2ccc(I)cc2)cc1`: the inhibition stood at 18%.
Still for that read-out and setting: for `Cc1cccc(NS(=O)(=O)c2ccc(N)cc2)c1` the value was 8%; for `Nc1ccc(S(=O)(=O)Nc2ccc(F)cc2)cc1`, 15%.
Compound `COc1cc(N)ccc1NS(=O)(=O)c1ccc(Cl)cc1` came in with an inhibition of 1%.
On the same count and under the same terms, the figure for `Cc1cc(N)ccc1NS(=O)(=O)c1ccc(Cl)cc1` is 7%; for `Nc1ccc(S(=O)(=O)Nc2cccc(Cl)c2)cc1` it is 18%; for `Cc1ccccc1NS(=O)(=O)c1ccc(N)cc1` it is 5%.
`Cc1ccc(NS(=O)(=O)c2ccc(N)cc2)cc1` showed an inhibition of 52%.
Turning to `Cc1cc(C)cc(NS(=O)(=O)c2ccc(N)cc2)c1`, the inhibition is 13%.
With `CS(=O)(=O)Nc1ccc(S(=O)(=O)Nc2cc(C(F)(F)F)cc(C(F)(F)F)c2)cc1`, the inhibition turned out to be 0%.
Same read-out and setting: the figure for `CS(=O)(=O)Nc1ccc(S(=O)(=O)Nc2ccccc2)cc1` is 0%.
With `CN(c1ccccc1)S(=O)(=O)c1ccc(N)cc1`, the inhibition was 48%.
Same read-out and setting: for `COc1ccc(N(C)S(=O)(=O)c2ccc(N)cc2)cc1` the value was 6%; for `CN(c1ccc(C(F)(F)F)cc1)S(=O)(=O)c1ccc(N)cc1`, 9%.
Same read-out and setting: the figure for `Nc1ccc(S(=O)(=O)Nc2ccc(Cl)cc2)cc1` is 70%; for `Nc1ccc(S(=O)(=O)Nc2ccccc2Cl)cc1` it is 53%; for `COc1cc(N)ccc1N(C)S(=O)(=O)c1ccc(Cl)cc1` it is 73%.
The same measure, in the same setting: the figure for `CN(c1ccc(F)cc1)S(=O)(=O)c1ccc(N)cc1` is 0%.
Consider `CN(c1ccc(Cl)cc1)S(=O)(=O)c1ccc(N)cc1`, for which the inhibition came to 78%.
Still for that read-out and setting: for `Nc1ccc(S(=O)(=O)Nc2ccc(C(F)(F)F)cc2)cc1` the value was 14%; for `Cc1cccc(NS(=O)(=O)c2ccc([N+](=O)[O-])cc2)c1`, 3%.
Compound `Nc1ccc(S(=O)(=O)Nc2ccc(Cl)cc2Cl)cc1` displayed an inhibition of 6%.
As for `CN(c1ccc(Cl)cc1)S(=O)(=O)c1cccc(N)c1`, the inhibition was found to be 39%.
Still for that read-out and setting: the figure for `CN(c1ccc(N)cc1)S(=O)(=O)c1ccc(Cl)cc1` is 68%.
On the same count and under the same terms, for `O=[N+]([O-])c1ccc(S(=O)(=O)Nc2ccccc2)cc1` the value was 0%.
`Cc1cccc(NS(=O)(=O)c2ccc(NS(C)(=O)=O)cc2)c1` had an inhibition of 3%.
Same read-out and setting: for `Nc1ccc(S(=O)(=O)Nc2cc(C(F)(F)F)cc(C(F)(F)F)c2)cc1` the value was 30%.
The compound `Cc1ccccc1NS(=O)(=O)c1ccc([N+](=O)[O-])cc1` registered an inhibition of 0%.
As for `Cc1cc(N)ccc1N(C)S(=O)(=O)c1ccc(Cl)cc1`, the inhibition stood at 77%.
The same measure, in the same setting: the figure for `CS(=O)(=O)Nc1ccc(S(=O)(=O)Nc2ccc(C(F)(F)F)cc2)cc1` is 8%.
The same measure, in the same setting: for `Nc1ccc(NS(=O)(=O)c2ccc(Cl)cc2)cc1` the value was 3%; for `O=C(O)c1ccc(S(=O)(=O)Nc2cc(C(F)(F)F)cc(C(F)(F)F)c2)cc1`, 25%; for `COc1ccc(NS(=O)(=O)c2ccc(C(=O)O)cc2)cc1`, 3%.
On the same count and under the same terms, for `Cc1ccccc1NS(=O)(=O)c1ccc(NS(C)(=O)=O)cc1` the value was 0%.
`Cc1ccccc1NS(=O)(=O)c1ccc(C(=O)O)cc1` yielded an inhibition of 21%.
On the same count and under the same terms, for `Nc1ccc(S(=O)(=O)Nc2ccccc2)cc1` the value was 0%; for `Cc1cc(C)cc(NS(=O)(=O)c2ccc([N+](=O)[O-])cc2)c1`, 0%.
Compound `Nc1ccc(NS(=O)(=O)c2ccc(Cl)cc2)c(C(F)(F)F)c1` registered an inhibition of 7%.
The same measure, in the same setting: the figure for `O=C(O)c1ccc(S(=O)(=O)Nc2ccccc2)cc1` is 11%.
